In ChEMBL document CHEMBL3808372, “Identification of quinones as novel PIM1 kinase inhibitors” (Bioorg Med Chem Lett, 2016) one finds Activity data, which are given here for 1 molecule.

Structures are written as SMILES.

Holding throughout (parameters): scale not given: the % may be the effect or the level left
Experiment [1] deals with Cyclin-dependent kinase 11B (Homo sapiens) (UniProt P21127). Description: Inhibition of human CDK11 (1 to 360 amino acid residues) assessed as enzyme activity at 10 uM by KINOMEScan assay expressed in bacterial system assessed as enzyme activity at 10 uM by KINOMEScan assay. An outline of the steps:
(§1)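 Commercial KINOMEscan binding panel of 100 kinases, test compound at 10 μM. Results are primary-screen binding interactions expressed as % Ctrl = (test compound signal − positive control signal)/(negative control signal − positive control signal) × 100. Lower % Ctrl means stronger binding.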

In experiment [2] the target is Casein kinase I isoform gamma-2 (Homo sapiens) (UniProt P78368). The experiment in a line: Inhibition of full length human CSNK1G2 expressed in bacterial system assessed as enzyme activity at 10 uM by KINOMEScan assay. An outline of the steps:
as §1

The target of experiment [3] is Serine/threonine-protein kinase pim-2 (Homo sapiens) (UniProt Q9P1W9). Description: Inhibition of human PIM2 (1 to 291 amino acid residues) expressed in bacterial system assessed as enzyme activity at 10 uM by KINOMEScan assay. The procedure, abridged:
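Single-concentration competition binding screen (KINOMEscan) across a 100-kinase panel at 10 μM. Primary binding read-out is reported as % of control: (test signal − positive-control signal)/(negative-control signal − positive-control signal) × 100. Lower values indicate stronger binding.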

Chain of Casein kinase I isoform gamma-2 (Homo sapiens) (P78368 whole entry, looked up, canonical isoform): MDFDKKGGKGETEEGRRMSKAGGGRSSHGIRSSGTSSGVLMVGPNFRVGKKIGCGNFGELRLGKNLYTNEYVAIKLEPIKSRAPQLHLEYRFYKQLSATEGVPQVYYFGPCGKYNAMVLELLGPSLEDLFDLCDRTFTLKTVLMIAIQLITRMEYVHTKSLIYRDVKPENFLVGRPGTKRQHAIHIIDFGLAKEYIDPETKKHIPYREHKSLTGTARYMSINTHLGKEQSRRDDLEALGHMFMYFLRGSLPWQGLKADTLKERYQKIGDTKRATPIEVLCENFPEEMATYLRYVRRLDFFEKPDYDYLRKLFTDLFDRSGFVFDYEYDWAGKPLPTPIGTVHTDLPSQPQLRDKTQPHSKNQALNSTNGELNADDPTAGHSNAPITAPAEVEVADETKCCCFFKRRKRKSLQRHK
Chain of Serine/threonine-protein kinase pim-2 (Homo sapiens) (Q9P1W9 whole entry, looked up, the tested form may be a part): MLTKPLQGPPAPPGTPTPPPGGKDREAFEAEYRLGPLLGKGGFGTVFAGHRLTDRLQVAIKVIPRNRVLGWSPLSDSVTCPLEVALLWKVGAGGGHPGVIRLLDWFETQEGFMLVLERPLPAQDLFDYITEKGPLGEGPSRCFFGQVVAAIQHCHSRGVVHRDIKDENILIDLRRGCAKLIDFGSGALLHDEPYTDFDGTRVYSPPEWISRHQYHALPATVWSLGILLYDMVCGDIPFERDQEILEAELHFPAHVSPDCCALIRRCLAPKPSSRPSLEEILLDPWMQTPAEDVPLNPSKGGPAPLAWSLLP
Chain of Cyclin-dependent kinase 11B (Homo sapiens) (P21127 whole entry, the tested form may be a part): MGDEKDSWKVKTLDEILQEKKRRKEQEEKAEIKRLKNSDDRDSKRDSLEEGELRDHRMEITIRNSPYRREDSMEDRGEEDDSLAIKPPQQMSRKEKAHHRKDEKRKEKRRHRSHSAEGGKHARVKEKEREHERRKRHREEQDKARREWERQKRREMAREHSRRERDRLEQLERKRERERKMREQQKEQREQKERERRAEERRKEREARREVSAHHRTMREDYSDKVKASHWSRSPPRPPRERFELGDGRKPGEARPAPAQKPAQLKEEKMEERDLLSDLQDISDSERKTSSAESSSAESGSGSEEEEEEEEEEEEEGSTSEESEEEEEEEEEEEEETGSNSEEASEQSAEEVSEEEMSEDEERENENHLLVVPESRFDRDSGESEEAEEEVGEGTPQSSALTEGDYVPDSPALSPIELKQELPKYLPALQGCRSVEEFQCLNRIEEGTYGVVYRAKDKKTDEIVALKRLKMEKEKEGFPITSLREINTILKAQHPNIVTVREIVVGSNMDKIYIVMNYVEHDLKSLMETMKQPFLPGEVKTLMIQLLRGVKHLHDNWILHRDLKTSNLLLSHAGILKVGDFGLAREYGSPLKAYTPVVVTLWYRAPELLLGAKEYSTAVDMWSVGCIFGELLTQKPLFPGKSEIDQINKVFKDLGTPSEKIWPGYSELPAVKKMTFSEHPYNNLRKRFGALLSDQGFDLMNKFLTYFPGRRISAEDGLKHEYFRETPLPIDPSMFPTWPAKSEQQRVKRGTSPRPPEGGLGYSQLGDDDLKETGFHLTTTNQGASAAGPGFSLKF

Consider `O=C1C2=C(C(=O)c3c(O)ccc(O)c31)[C@@H](O)[C@@H](O)[C@@H](O)C2`, for which the Activity in experiment [1] is 86%; in experiment [2], 100%; in experiment [3] it was 67%.
